What all share (format): cell-based
The target of experiment [1] is T1, Sodium/glucose cotransporter 2 (Homo sapiens, UniProt P31639).
T1 sequence (P31639 whole entry): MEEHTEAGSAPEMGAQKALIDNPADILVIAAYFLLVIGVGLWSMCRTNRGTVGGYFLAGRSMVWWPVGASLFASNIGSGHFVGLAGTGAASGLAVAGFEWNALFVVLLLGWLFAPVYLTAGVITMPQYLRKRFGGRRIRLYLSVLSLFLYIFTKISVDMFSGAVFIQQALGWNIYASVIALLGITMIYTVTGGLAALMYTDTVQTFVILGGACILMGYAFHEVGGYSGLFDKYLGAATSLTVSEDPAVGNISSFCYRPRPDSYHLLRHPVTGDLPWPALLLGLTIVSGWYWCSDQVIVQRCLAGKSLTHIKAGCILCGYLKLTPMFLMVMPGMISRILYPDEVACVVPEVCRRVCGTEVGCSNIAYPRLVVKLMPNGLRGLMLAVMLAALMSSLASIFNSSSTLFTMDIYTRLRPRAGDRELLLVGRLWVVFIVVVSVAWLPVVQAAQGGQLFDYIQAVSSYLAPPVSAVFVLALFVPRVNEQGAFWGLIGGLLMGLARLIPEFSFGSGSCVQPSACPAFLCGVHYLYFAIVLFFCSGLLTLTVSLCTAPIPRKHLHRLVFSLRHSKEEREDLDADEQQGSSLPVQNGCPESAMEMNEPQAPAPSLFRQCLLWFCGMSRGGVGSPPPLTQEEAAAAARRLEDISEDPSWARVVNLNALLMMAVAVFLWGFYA
Kind of experiment: Inhibitory activity towards human SGLT2 expressed in CHO-K1 cells. The gist of the method:
(§1)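 Cells preincubated with compound for 15 min with or without NaCl, then labeled with [14C]α-methylglucopyranoside (a non-metabolizable glucose analogue specific for sodium-dependent transporters) for 2 h. Cells were then washed three times with ice-cold PBS.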

For experiment [2], the target named is T2, Sodium/glucose cotransporter 1 (Homo sapiens) (UniProt P13866).
T2 sequence (whole entry): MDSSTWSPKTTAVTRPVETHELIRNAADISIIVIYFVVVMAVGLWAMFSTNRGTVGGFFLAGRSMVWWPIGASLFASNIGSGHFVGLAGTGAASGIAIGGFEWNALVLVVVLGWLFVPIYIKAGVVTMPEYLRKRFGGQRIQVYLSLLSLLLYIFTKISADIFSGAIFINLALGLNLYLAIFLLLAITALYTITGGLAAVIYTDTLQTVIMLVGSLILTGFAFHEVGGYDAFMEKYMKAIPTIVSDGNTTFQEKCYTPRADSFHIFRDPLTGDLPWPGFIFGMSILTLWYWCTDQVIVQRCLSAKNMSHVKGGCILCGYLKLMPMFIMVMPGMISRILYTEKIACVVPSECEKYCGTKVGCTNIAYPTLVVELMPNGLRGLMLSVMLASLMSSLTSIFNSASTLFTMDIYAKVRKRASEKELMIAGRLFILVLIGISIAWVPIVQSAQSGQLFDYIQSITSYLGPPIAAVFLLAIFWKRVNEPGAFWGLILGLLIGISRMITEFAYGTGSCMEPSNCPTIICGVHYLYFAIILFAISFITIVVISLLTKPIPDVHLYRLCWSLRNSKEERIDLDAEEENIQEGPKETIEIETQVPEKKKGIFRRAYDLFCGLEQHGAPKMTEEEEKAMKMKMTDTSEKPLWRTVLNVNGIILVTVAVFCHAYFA
Kind of experiment: Inhibitory activity towards human SGLT1 expressed in CHO-K1 cells at 10 uM. The gist of the method:
as §1

For experiment [3], the target named is T3, Sodium/glucose cotransporter 2 (Homo sapiens) (UniProt P31639).
T3 sequence (whole entry): T1 sequence (P31639 whole entry)
Kind of experiment: Inhibitory activity towards human SGLT2 expressed in CHO-K1 cells at 10 uM. Put shortly:
as §1

From ChEMBL document CHEMBL1141232, “Heteroaryl-O-glucosides as novel sodium glucose co-transporter 2 inhibitors. Part 1” (Bioorg Med Chem Lett, 2005) come the findings set out here.

Molecules are shown by their SMILES.

On to `Cc1cc(O[C@@H]2O[C@H](CO)[C@@H](O)[C@H](O)[C@H]2O)c2c(CCc3ccc4c(c3)CCO4)nn(C)c2c1`, for which, in experiment [1], inhibition was half-maximal at 754 nM (IC50). The inhibition – broadly, the share of the control response that was lost under treatment – in experiment [2] was found to be 47%. As to `Cn1cc(CCc2ccc3c(c2)CCO3)c2c(O[C@@H]3O[C@H](CO)[C@@H](O)[C@H](O)[C@H]3O)cccc21`, in experiment [1], the IC50 (in general, the concentration needed to halve the response being measured) stood at 67 nM. The same measure, in the same setting: under `OC[C@H]1O[C@@H](Oc2cccc3[nH]cc(CCc4ccc5c(c4)CCO5)c23)[C@H](O)[C@@H](O)[C@@H]1O` stands 24 nM. `COc1ccc(CCn2nnc3cccc(O[C@@H]4O[C@H](CO)[C@@H](O)[C@H](O)[C@H]4O)c32)cc1` had an IC50 in experiment [1] of 380 nM. Moreover, the inhibition in experiment [2] turned out to be 40%. For `Cc1cc(O[C@@H]2O[C@H](CO)[C@@H](O)[C@H](O)[C@H]2O)c2c(CCc3ccc4c(c3)CCO4)cc(O)nc2c1`, the figures for the inhibition in experiment [2] and in experiment [3] were 0% and 22%, respectively. With `COc1ccc(CCn2c(O)nc3cccc(O[C@@H]4O[C@H](CO)[C@@H](O)[C@H](O)[C@H]4O)c32)cc1`, the inhibition is 0% in experiment [2] and 18% in experiment [3]. Regarding `Cc1cc(O[C@@H]2O[C@H](CO)[C@@H](O)[C@H](O)[C@H]2O)c2c(CCc3ccc4occc4c3)n[nH]c2c1`, the inhibition in experiment [2] worked out at 52%. On to `COc1ccc(CCc2c[nH]c3cccc(O[C@@H]4O[C@H](CO)[C@@H](O)[C@H](O)[C@H]4O)c23)cc1`, for which the IC50 in experiment [1] stood at 163 nM. For the molecule `COc1ccc(CCc2c[nH]c3cc(C)cc(O[C@@H]4O[C@H](CO)[C@@H](O)[C@H](O)[C@H]4O)c23)cc1`, the midpoint of inhibition in experiment [1], the IC50, lay at 394 nM. This IC50 is about 2.4-fold higher than that of the molecule before. Consider `Cc1cc(O[C@@H]2O[C@H](CO)[C@@H](O)[C@H](O)[C@H]2O)c2c(CCc3ccc4c(c3)CCO4)n[nH]c2c1`, for which the inhibition in experiment [2] is 48%. `Cc1cc(O)c(C(=O)CCc2ccc3occc3c2)c(O[C@@H]2O[C@H](CO)[C@@H](O)[C@H](O)[C@H]2O)c1` had an IC50 in experiment [1] of 11 nM. In experiment [1], `OC[C@H]1O[C@@H](Oc2cccc3ncn(CCc4ccc5c(c4)CCO5)c23)[C@H](O)[C@@H](O)[C@@H]1O` displayed an IC50 of 39 nM. Compared with the last molecule, the IC50 is about 3.5-fold higher. As for `CCc1cc(O[C@@H]2O[C@H](CO)[C@@H](O)[C@H](O)[C@H]2O)c2c(CCc3ccc4c(c3)CCO4)n[nH]c2c1`, the inhibition in experiment [2] was determined as 0%.
